Measurements taken from ChEMBL document CHEMBL1143370, “Effect of fluorination on the pharmacological profile of 11beta isomers of fulvestrant in breast carcinoma cells” (J Med Chem, 2009).
The source made the active and inactive calls. The calls are words filed in the database; no cut-off is given here.

Legend:
[1] = system: MCF7; experiment: Down regulation of estrogen receptor alpha expression in human MCF7 cells at 100 nM after 24 hrs by immunofluorescence staining; format: functional, cell-based
How it was run: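 MCF-7 cells treated 24 h at 100 nM, untreated control; ERα shown by immunofluorescence with HC-20 antiserum, Texas Red labeling.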

[2] = biological target: T1, Estrogen receptor (Homo sapiens) (UniProt P03372); experiment: Displacement of [3H]estradiol from human recombinant estrogen receptor alpha by radiometric assay relative to estradiol
T1 sequence (whole entry): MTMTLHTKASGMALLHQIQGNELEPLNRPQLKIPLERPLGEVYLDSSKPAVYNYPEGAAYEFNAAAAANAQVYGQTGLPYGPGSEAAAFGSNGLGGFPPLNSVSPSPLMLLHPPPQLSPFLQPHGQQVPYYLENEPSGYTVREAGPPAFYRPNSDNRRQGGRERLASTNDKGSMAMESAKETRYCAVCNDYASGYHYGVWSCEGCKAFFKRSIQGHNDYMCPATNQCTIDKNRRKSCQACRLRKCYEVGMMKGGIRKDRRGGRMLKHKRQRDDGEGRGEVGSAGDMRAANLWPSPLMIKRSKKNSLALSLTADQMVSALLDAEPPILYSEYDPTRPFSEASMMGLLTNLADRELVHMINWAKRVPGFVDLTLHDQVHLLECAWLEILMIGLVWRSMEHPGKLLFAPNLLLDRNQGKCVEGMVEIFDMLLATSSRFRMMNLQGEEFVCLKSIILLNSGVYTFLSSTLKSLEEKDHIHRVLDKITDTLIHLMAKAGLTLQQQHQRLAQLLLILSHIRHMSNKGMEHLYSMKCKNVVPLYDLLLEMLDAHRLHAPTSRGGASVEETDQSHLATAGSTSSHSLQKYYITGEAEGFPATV
How it was run: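 Purified recombinant human ERα; competition with [3H]E2 binding at 0 °C; inhibition curves give relative binding affinity (RBA).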

[3] = system: MCF7; experiment: Antiproliferative activity against human MCF7 cells after 3 days at 10 nM by crystal violet staining; format: functional, cell-based
[4] = system: MCF7; experiment: Antiproliferative activity against estradiol-stimulated human MCF7 cells after 3 days at 10 nM by crystal violet staining; format: functional, cell-based
[5] = system: MCF7; experiment: Down regulation of estrogen receptor alpha expression in human MCF7 cells after 24 hrs by Western blot analysis; format: functional, cell-based
How it was run: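 MCF-7 breast carcinoma cells exposed to increasing concentrations of each compound for 24 h, with untreated control cultures kept in parallel. Equal amounts of solubilized protein were analysed for ERα by Western blotting. The experiment was done twice.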

[6] = system: MCF7; experiment: Down regulation of estrogen receptor alpha expression in human MCF7 cells after 24 hrs by Western blot analysis in presence of 3,17beta-dihydroxy-11beta-[4,4,5,5,6,6,7,7-octafluoro-9-(4,4,5,5,5-pentafluoropentane-1-sulfinyl)nonyl]estra-1,3,5(10)-triene; format: functional, cell-based
How it was run: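 MCF-7 cells exposed 24 h to increasing concentrations, untreated cultures run in parallel; equal amounts of solubilized protein Western blotted for ERα; experiment done twice.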

[7] = system: MCF7; experiment: Suppression of estradiol-induced down regulation of estrogen receptor alpha expression in human MCF7 cells at 1 uM after 24 hrs by immunofluorescence staining; format: functional, cell-based
How it was run: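 ERα immunofluorescence (HC-20 antiserum, Texas Red) in MCF-7 cells after 24 h with E2 at 1 nM and/or compound at 1 µM; untreated control included.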

[8] = system: MCF7; experiment: Suppression of estradiol-induced down regulation of estrogen receptor alpha expression in human MCF7 cells at 1 uM after 24 hrs by Western blot analysis; format: functional, cell-based
How it was run: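 Western blot of ERα in MCF-7 cells after 24 h with compound at 1 µM, alone or with 10 nM E2; equal protein loading; experiment done twice.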

[9] = biological target: T1, Estrogen receptor (Homo sapiens); experiment: Antiestrogenic activity at human recombinant estrogen receptor alpha assessed as inhibition of recruitment of LxxLL-containing coactivators after 30 mins by ELISA in absence of estradiol
[10] = biological target: T1, Estrogen receptor (Homo sapiens); experiment: Antiestrogenic activity at human recombinant estrogen receptor alpha assessed as inhibition of recruitment of LxxLL-containing coactivators after 30 mins by ELISA in presence of estradiol
[11] = biological target: T1, Estrogen receptor (Homo sapiens); experiment: Binding affinity to estrogen receptor alpha in human MCF7 cells assessed as inhibition of [3H]E2 accumulation after 45 mins by whole cell competition binding assay; format: cell-based
How it was run: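 Intact MCF-7 cells incubated 45 min with [3H]E2 at 1 nM, alone (control) or with competitor at 1 nM to 1 µM; cellular [3H]E2 accumulation measured, with unlabeled E2 as reference.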

For `C[C@]12CC[C@@H]3c4ccc(O)cc4C[C@@H](CCCCCCCCC[S+]([O-])CCCC(F)(F)C(F)(F)F)[C@H]3[C@@H]1CC[C@@H]2O` (stereo partly specified), the Activity [1] was “Active”, the relative binding affinity (RBA) [2] was 10 and the Activity [3] was “Active”. For the same molecule, the Activity [4] was “Active” and the Activity [5] was “Active”.

`C[C@]12C[C@H](CCCC(F)(F)C(F)(F)C(F)(F)C(F)(F)CC[S+]([O-])CCCC(F)(F)C(F)(F)F)[C@@H]3c4ccc(O)cc4CC[C@H]3[C@@H]1CC[C@@H]2O` (stereo partly specified) was tested, and the Activity [1] was “inactive”, the Activity [6] was “inactive” and the Activity [7] was “Active”. For the same molecule, the Activity [8] was “Active”, the Activity [9] was “Active” and the relative binding affinity (RBA) [2] was 2. For the same molecule, the Activity [3] was “Active” and the Activity [10] was “Active”.

With `C[C@]12C[C@H](CCCCCCCCC[S+]([O-])CCCC(F)(F)C(F)(F)F)[C@@H]3c4ccc(O)cc4CC[C@H]3[C@@H]1CC[C@@H]2O` (stereo partly specified) the Activity [1] was “Active”, the Activity [9] was “Active” and the relative binding affinity (RBA) [2] was 6. The Activity [11] was “Active”, the Activity [3] was “Active” and the Activity [4] was “Active”. The Activity [10] was “Active” and the Activity [5] was “Active”.
